Results gathered from unrelated publications.
Each line is one published result; the experiments were not run side by side.
Target: Serine/threonine-protein kinase D2 (PRKD2, Homo sapiens, UniProt Q9BZL6)
One construct used (Q9BZL6 1-878): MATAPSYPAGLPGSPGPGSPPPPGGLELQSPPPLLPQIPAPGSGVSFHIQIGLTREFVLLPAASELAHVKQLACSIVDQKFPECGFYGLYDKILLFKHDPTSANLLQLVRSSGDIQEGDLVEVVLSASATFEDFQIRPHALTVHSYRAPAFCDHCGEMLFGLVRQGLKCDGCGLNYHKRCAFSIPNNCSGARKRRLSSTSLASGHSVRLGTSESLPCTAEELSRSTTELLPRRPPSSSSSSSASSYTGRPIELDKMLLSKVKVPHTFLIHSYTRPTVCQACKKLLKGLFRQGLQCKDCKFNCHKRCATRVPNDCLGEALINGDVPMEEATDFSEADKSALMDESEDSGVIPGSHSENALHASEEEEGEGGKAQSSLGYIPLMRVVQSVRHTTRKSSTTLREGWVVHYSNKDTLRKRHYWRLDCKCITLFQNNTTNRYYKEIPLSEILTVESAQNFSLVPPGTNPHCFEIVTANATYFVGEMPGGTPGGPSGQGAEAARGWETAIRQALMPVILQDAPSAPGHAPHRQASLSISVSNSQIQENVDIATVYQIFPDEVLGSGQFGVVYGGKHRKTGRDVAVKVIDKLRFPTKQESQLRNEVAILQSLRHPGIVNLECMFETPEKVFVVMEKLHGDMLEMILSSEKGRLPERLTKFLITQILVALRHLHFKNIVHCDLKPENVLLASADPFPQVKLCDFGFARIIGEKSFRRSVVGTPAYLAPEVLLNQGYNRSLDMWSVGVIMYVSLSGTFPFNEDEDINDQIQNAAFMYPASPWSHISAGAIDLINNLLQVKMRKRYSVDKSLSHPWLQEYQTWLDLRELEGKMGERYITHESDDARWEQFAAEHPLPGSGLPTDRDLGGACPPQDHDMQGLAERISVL

CNC(=O)[C@@H]1CC[C@@H](n2c(-c3ccc4cnccc4c3)nc3ccc(C(=O)NCc4cccc(C(N)=O)c4)cc32)C1
remaining binding (binding, competition with immobilised ligand; 1 µM): 90%

CNCc1ccccc1-c1csc([C@@H](C)Nc2nc(C)nc3cc(OC)c(OC)cc23)c1
remaining binding (cell-free assay, competition with immobilised ligand; 1 µM): 100%

C=CC(=O)N1CCC(C(=O)NCC(=O)N2CCN(c3nc(-c4cnc(N)nc4C(F)F)nc(N4CCOCC4)n3)CC2)CC1
remaining binding (binding, competition with immobilised ligand; 1 µM): 100%

COc1ccnn2ncc(-c3ccnc(N(C)C)n3)c12
remaining binding (binding; 1 µM): 92%

Cn1cc(Cl)c2c(Oc3c(F)cc(Nc4cc(Cl)nc(N)n4)cc3F)ccnc21
remaining binding (cell-free assay, competition with immobilised ligand; 0.1 µM): 91%

O=C(NCC1CCOCC1)c1n[nH]cc1NC(=O)c1c(F)cccc1F
remaining binding (binding, competition with immobilised ligand; 1 µM): 100%

O=C(c1ccc(Nc2ncc(Cl)c(-c3cc4ccccc4s3)n2)cc1)N1CCC(N2CCCC2)CC1
remaining binding (binding, competition with immobilised ligand; 1 µM): 21%

N[C@H]1CCN(c2nccc(-c3cnn4ncccc34)n2)C1
remaining binding (binding; 1 µM): 74%

O=C(NCCCN1CCOCC1)c1ccc(Nc2ncc(Cl)c(-c3ccc(Cl)s3)n2)cc1
remaining binding (binding, competition with immobilised ligand; 1 µM): 3.9%

CC(=O)N1CCC(c2ccc(C(=O)NC(=N)N)cc2C(F)(F)F)CC1
remaining binding (cell-free assay, competition with immobilised ligand; 1 µM): 100%

O=C(c1ccc(Nc2ncc(Cl)c(-c3ccc(Cl)s3)n2)cc1)N1CCC(N2CCCC2)CC1
remaining binding (binding, competition with immobilised ligand; 1 µM): 8.7%

c1cncc(-c2cccc(Nc3nccc(NC4CCCCC4)n3)c2)c1
remaining binding (binding, competition with immobilised ligand; 10 µM): 19%

CN(C)c1ncc(F)c(-c2cnn3ncccc23)n1
remaining binding (binding; 1 µM): 87%

CCN1CCN(Cc2ccc(C(=O)Nc3ccc(C)c(Oc4ccc5c(c4)CC(=O)N5)c3)cc2C(F)(F)F)CC1
remaining binding (binding, competition with immobilised ligand; 1 µM): 95%

F[C@@H]1CCN(c2nccc(-c3cnn4ncccc34)n2)C1
remaining binding (binding; 1 µM): 100%

N#Cc1ccc(Nc2ccc3[nH]c(=O)[nH]c3c2)c(Cl)c1
remaining binding (cell-free assay, competition with immobilised ligand; 1 µM): 100%

CN(c1nccc(-c2cnn3ncccc23)n1)C1CC1
remaining binding (binding; 1 µM): 99%

CS(=O)(=O)N1CCCC(NC(=O)[C@H](CCC2CCCCC2)NC(=O)c2ccc(CNC(=O)c3cnc4ccccn34)cc2)C1 (stereo partly shown)
remaining binding (cell-free assay, competition with immobilised ligand; 0.1 µM): 100%

C[C@H]1CCN(c2nccc(-c3cnn4ncccc34)n2)C1
remaining binding (binding; 1 µM): 82%

O=C(Nc1cccnn1)N1CCC(=Cc2cccc(Oc3ccc(C(F)(F)F)cn3)c2)CC1
remaining binding (cell-free assay, competition with immobilised ligand; 1 µM): 94%

CN(C)c1nccc(-c2cnn3ncccc23)n1
remaining binding (binding; 1 µM): 89%

COc1ccc2cc(OCC3(C(=O)O)CN(C(=O)c4ccc(F)cc4)C3)ccc2c1
remaining binding (cell-free assay, competition with immobilised ligand; 1 µM): 93%
